Laboratory results reported in ChEMBL document CHEMBL5032534, “COUPY Coumarins as Novel Mitochondria-Targeted Photodynamic Therapy Anticancer Agents” (J Med Chem, 2021).
Activity calls are given as the source filed them. No cut-off for these calls is given here.

Experiments:
[1] = Drug uptake in human HeLa cells at 0.5 uM incubated for 30 mins by confocal microscopic analysis; type: ADME, cell-based; settings: 0.5 h
Summary of the method: (§1)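 HeLa cells in high-glucose DMEM with 10% fetal calf serum were seeded on glass-bottom dishes for 24 h, then loaded with compound for 30 min at 37 °C. They were washed three times with DPBS and kept in phenol-red-free low-glucose DMEM. Live cells were imaged by confocal microscopy at 37 °C with 5% CO2, excited at 561 nm, with emission collected from 570 to 670 nm.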

HeLa [2] = test: Induction of ROS generation in human HeLa cells assessed as increase in intracellular ROS level at 5 uM incubated for 1 hr in dark followed by irradiation with visible light for 1 hr under hypoxic condition by DCFH-DA staining based flow cytometric analysis; type: functional, cell-based; settings: time 2.0 hrs
Summary of the method: (§2)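 HeLa cells were seeded at 2 × 10^4/well for 24 h under 21% or 2% O2. They were co-treated with 5 μM compound plus a scavenger, which stayed present throughout: NAC 5 mM, NaN3 5 mM, mannitol 50 mM, tiron 5 mM, sodium pyruvate 10 mM or Trolox 0.1 mM. Cells were held 1 h dark, then 1 h under visible light, stained 30 min with 10 μM DCFH-DA, trypsinized and analysed by flow cytometry. At least two independent experiments, n = 3.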

HeLa [3] = test: Induction of mitochondrial membrane potential loss in human HeLa cells at 5 uM measured after 24 hrs by JC-1 dye-based flow cytometric analysis; type: functional, cell-based
Summary of the method: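 HeLa cells were seeded at 1.5 × 10^5 in 12-well plates for 24 h and treated for 24 h. Vehicle control held 0.4% DMSO and antimycin A (50 μM) served as positive control. Cells were stained with JC-1 (1 μM, 20 min) and analysed by flow cytometry (10^4 events; ex 488 nm; green 530 nm and red 585 nm channels). At least two independent experiments.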

HeLa [4] = test: Induction of autophagy in human HeLa cells assessed as increase in MDC-positive autophagic vesicles at 5 uM preincubated for 30 mins followed by light irradiation for 1 hr and further incubated for 6 hrs in drug-free medium by MDC staining based confocal microscopic analysis; type: functional, cell-based; settings: time 1.5 hrs
Summary of the method: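 HeLa cells were seeded at 1.5 × 10^4 cells/cm2 in chamber slides and given 0.5 h compound incubation, then 1 h visible-light irradiation. Medium was replaced for a 6 h recovery. Cells were stained with monodansylcadaverine (0.05 mM in PBS, 10 min, 310 K) and imaged by confocal microscopy (ex 405 nm). Vacuoles were counted in at least 10 cells from two experiments. Controls were starvation in EBSS for 2 h and resveratrol 50 μM for 2 h.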

HeLa [5] = test: Effect on cell cycle distribution in human HeLa cells at 5 uM incubated for 30 mins in dark by RNase/propidium iodide staining based FACS analysis; type: functional
Summary of the method: (§3)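 HeLa cells were seeded at 1.5 × 10^5/well and treated for 0.5 h, with or without 1 h visible-light irradiation, followed by 24 h recovery. Cells were fixed in ice-cold 70% ethanol for 1 h and stained with PI (40 μg/mL) plus RNase (1 μg/mL) for 30 min at 310 K. Analysis was by flow cytometry in the FL2-A channel. At least two independent experiments, n = 3.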

HeLa [6] = test: Effect on cell cycle distribution in human HeLa cells assessed as reduction in G1 phase population at 5 uM preincubated for 30 mins in dark followed by light irradiation for 1 hr by RNase/propidium iodide staining based FACS analysis; type: functional; settings: time 1.5 hrs; summary of the method: as §3
[7] = Drug uptake in mitochondria of human HeLa cells assessed as drug accumulation at 0.5 uM measured after 30 mins by confocal microscopic analysis; type: ADME; settings: 0.5 h; summary of the method: as §1
[8] = Drug uptake in nucleolus of human HeLa cells assessed as drug accumulation at 0.5 uM measured after 30 mins by confocal microscopic analysis; type: ADME, subcellular; settings: 0.5 h; summary of the method: as §1
HeLa [9] = test: Induction of ROS generation in human HeLa cells at 5 uM incubated for 1 hr in dark followed by irradiation with visible light for 1 hr under normoxic condition in presence of 5 mM NAC by DCFH-DA staining based flow cytometric analysis; type: functional, cell-based; settings: time 2.0 hrs; summary of the method: as §2
HeLa [10] = test: Induction of ROS generation in human HeLa cells at 5 uM incubated for 1 hr in dark followed by irradiation with visible light for 1 hr under hypoxic condition in presence of 5 mM NAC by DCFH-DA staining based flow cytometric analysis; type: functional, cell-based; settings: time 2.0 hrs; summary of the method: as §2
HeLa [11] = test: Induction of ROS generation in human HeLa cells at 5 uM incubated for 1 hr in dark followed by irradiation with visible light for 1 hr under normoxic condition in presence of Trolox by DCFH-DA staining based flow cytometric analysis; type: functional, cell-based; settings: time 2.0 hrs; summary of the method: as §2
HeLa [12] = test: Induction of ROS generation in human HeLa cells at 5 uM incubated for 1 hr in dark followed by irradiation with visible light for 1 hr under hypoxic condition in presence of NaPyr by DCFH-DA staining based flow cytometric analysis; type: functional, cell-based; settings: time 2.0 hrs; summary of the method: as §2
HeLa [13] = test: Induction of ROS generation in human HeLa cells at 5 uM incubated for 1 hr in dark followed by irradiation with visible light for 1 hr under hypoxic condition in presence of NaN3 by DCFH-DA staining based flow cytometric analysis; type: functional, cell-based; settings: time 2.0 hrs; summary of the method: as §2
HeLa [14] = test: Induction of ROS generation in human HeLa cells at 5 uM incubated for 1 hr in dark followed by irradiation with visible light for 1 hr under hypoxic condition in presence of Trolox by DCFH-DA staining based flow cytometric analysis; type: functional, cell-based; settings: time 2.0 hrs; summary of the method: as §2
[15] = Induction of singlet oxygen generation in air-saturated DCM solution assessed as reduction in 1,3-diphenylisobenzofuran absorption irradiated with 505 nanometer green light by DPBF-based assay; type: functional
HeLa [16] = test: Induction of autophagy in human HeLa cells […] pretreated with wortmannin for 1 hr followed by irradiation schedule for 1 hr by MDC staining based confocal microscopic analysis; type: functional
HeLa [17] = test: Induction of apoptosis in human HeLa cells assessed as increase in necrotic cells at 5 uM incubated for 30 mins in dark measured after 24 hrs by Annexin V-FITC/ Propidium iodide staining based flow cytometry analysis; type: functional, cell-based; settings: time 24.5 hrs
Summary of the method: (§4)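 HeLa cells were seeded at 1.5 × 10^5/well overnight and treated for 0.5 h, with or without 1 h visible-light irradiation, followed by 24 h recovery. Cells were trypsinized, resuspended in binding buffer, labelled with FITC-Annexin V and propidium iodide for 15 min at room temperature in the dark, and analysed by flow cytometry. Cisplatin (30 μM) served as positive control.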

HeLa [18] = test: Induction of apoptosis in human HeLa cells assessed as increase in early apoptotic cells at 5 uM preincubated for 30 mins in dark followed by irradiation for 1 hr and measured after 24 hrs by Annexin V-FITC/ Propidium iodide staining based flow cytometry analysis; type: functional, cell-based; settings: time 25.5 hrs; summary of the method: as §4
HeLa [19] = test: Induction of superoxide anion generation in human HeLa cells assessed as increase in DHE fluorescence at 5 uM incubated for 1 hr in dark followed by irradiation with visible light for 1 hr under hypoxic condition in presence of tiron by DHE staining based flow cytometric analysis; settings: time 2.0 hrs
[20] = Drug uptake in human HeLa cells at 5 uM incubated for 30 mins by confocal microscopic analysis; type: ADME, cell-based; settings: 0.5 h; summary of the method: as §1
[21] = Drug uptake in mitochondria of human HeLa cells assessed as drug accumulation at 5 uM measured after 30 mins by confocal microscopic analysis; type: ADME; settings: 0.5 h; summary of the method: as §1
[22] = Drug uptake in nucleolus of human HeLa cells assessed as drug accumulation at 5 uM measured after 30 mins by confocal microscopic analysis; type: ADME, subcellular; settings: 0.5 h; summary of the method: as §1

Question: For CCN(CC)c1ccc2c(c1)O/C(=C(/C#N)c1cc[n+](C)cc1)C=C2C, which Drug uptake [1] is on record?
Answer: Active

Question: What about the Activity (HeLa [2]) of the same molecule?
Answer: inactive

Question: What about the Activity (HeLa [3]) of the same molecule?
Answer: inactive

Question: And the Activity (HeLa [4])?
Answer: Active

Question: What about the Activity (HeLa [5]) of the same molecule?
Answer: inactive

Question: What about the Activity (HeLa [6]) of the same molecule?
Answer: Active

Question: And the Drug uptake [7]?
Answer: Active

Question: And the Drug uptake [8]?
Answer: Active

Question: What about the Activity (HeLa [9]) of the same molecule?
Answer: inactive

Question: What about the Activity (HeLa [10]) of the same molecule?
Answer: inactive

Question: And the Activity (HeLa [11])?
Answer: inactive

Question: And the Activity (HeLa [12])?
Answer: Active

Question: And the Activity (HeLa [13])?
Answer: Active

Question: What about the Activity (HeLa [14]) of the same molecule?
Answer: Active

Question: What about the Activity [15] of the same molecule?
Answer: Active

Question: And the Activity (HeLa [16])?
Answer: inactive

Question: And the Activity (HeLa [17])?
Answer: Active

Question: And the Activity (HeLa [18])?
Answer: Active

Question: And the Activity (HeLa [19])?
Answer: Active

Question: For CCN(CC)c1ccc2c(c1)O/C(=C(/C#N)c1ccncc1)C=C2C, which Drug uptake [20] is on record?
Answer: Active

Question: And the Drug uptake [21]?
Answer: Not Active

Question: And the Drug uptake [22]?
Answer: Active
